Laboratory results as given in paper PMC10267526 (The Journal of Biological Chemistry, 2023).

Experiments:
hTRPML1-nLuc [1] = target: T1, hTRPML1-nLuc (Homo sapiens, UniProt Q9GZU1); assay: In-cell BRET competitive displacement of MRC087; assay type: binding
Summary of the method: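 hTRPML1-nLuc HEK293T cells (2 × 10^5/100 μl, 48 h post-transfection) in Opti-MEM received tracer at 2.0 μM final and serially diluted test compound (final DMSO 1%). After 2 h incubation, nLuc substrate plus inhibitor was added and emissions read at 460/610 nm. BRET was normalised to probe-only and no-probe wells and fitted for EC50, then converted to KdA by Cheng–Prusoff using tracer Kd. n = 3–4/concentration, three independent experiments.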

hTRPML1-nLuc [2] = target: T1, hTRPML1-nLuc; assay: In-cell BRET kinetics of competitive binding; details: for koff: read-out: koff of unlabeled compound
Summary of the method: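 hTRPML1-nLuc HEK293T cells in Opti-MEM were given nLuc substrate plus inhibitor, shaken 5 min and read for a 1-min baseline. The reader then injected tracer (2.0 μM final) premixed with one of two concentrations of unlabeled compound, or DMSO vehicle; 60 μM reference antagonist defined nonspecific binding. Specific BRET versus time was fitted to the Motulsky–Mahan competitive kinetics model with tracer kon/koff obtained separately. n = 6/concentration, single experiment.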

GCaMP6f-hTRPML1 [3] = target: T2, GCaMP6f-hTRPML1 (Homo sapiens, UniProt Q9GZU1); assay: GCaMP6f Ca2+ indicator channel activation assay; assay type: cell-based
T2 sequence (Q9GZU1 whole entry): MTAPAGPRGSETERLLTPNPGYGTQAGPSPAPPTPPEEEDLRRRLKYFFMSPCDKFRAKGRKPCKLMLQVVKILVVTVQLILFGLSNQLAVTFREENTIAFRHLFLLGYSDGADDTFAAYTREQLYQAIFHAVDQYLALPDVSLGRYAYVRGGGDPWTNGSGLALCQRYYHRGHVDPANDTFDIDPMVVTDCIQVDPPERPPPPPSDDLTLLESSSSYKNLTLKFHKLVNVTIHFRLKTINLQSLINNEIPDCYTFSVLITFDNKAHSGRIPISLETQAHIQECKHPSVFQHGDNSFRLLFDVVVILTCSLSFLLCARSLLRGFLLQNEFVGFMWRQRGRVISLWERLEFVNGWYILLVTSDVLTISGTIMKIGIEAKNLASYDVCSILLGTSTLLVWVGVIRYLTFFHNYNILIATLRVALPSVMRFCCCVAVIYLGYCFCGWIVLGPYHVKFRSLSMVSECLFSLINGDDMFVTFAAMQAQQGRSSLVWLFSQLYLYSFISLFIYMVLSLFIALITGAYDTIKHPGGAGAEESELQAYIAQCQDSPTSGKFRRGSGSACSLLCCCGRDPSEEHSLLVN
Summary of the method: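 HEK293T cells were transfected with GCaMP6f-hTRPML1 and seeded at 4 × 10^5 cells/100 μl in poly-D-lysine plates. After 24 h the medium was changed to phenol red-free DMEM, with a further 24 h growth. Plates were equilibrated 10 min at RT and 10 min at 25 °C, followed by a 1-min baseline read every 5 s. The 10× compound in Ca2+-free HEPES buffer was injected and reads continued 6 min (ex 480 ± 25, em 549–562 nm; final DMSO 0.5%). Baseline-normalised AUC was scaled to DMSO (0%) and reference agonist (100%), and EC50 was taken from a nonlinear fit. n = 6/concentration, three independent experiments.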

hTRPML1 = details: ref [11], [12], cited from earlier work
GCaMP6f-hTRPML1 [4] = target: T2, GCaMP6f-hTRPML1; assay: GCaMP6f Ca2+ indicator channel assay; assay type: cell-based
Summary of the method: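 GCaMP6f-hTRPML1-transfected HEK293T cells were preincubated 10 min at RT with test compound. After a 1-min baseline (reads every 5 s), reference agonist was injected at 25 μM final and fluorescence recorded a further 6 min (ex 480 ± 25, em 549–562 nm; 0.5% DMSO). Compounds were diluted in nominally Ca2+-free HEPES-buffered solution. Baseline-normalised AUC was scaled to DMSO and agonist controls, and IC50 was derived by nonlinear fit. n = 6/concentration, two independent experiments.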

T1 sequence (Q9GZU1 whole entry): as above

| Structure (SMILES) | Kd (hTRPML1-nLuc [1]) [µM] | Kd (hTRPML1-nLuc [2]) [µM] | residence time (hTRPML1-nLuc [2]) [min] | koff (hTRPML1-nLuc [2]) [s⁻¹] | EC50 (GCaMP6f-hTRPML1 [3]) [µM] | EC50 (hTRPML1; read-out: EC50 in previous studies) [µM] | IC50 (GCaMP6f-hTRPML1 [4]) [µM] | kon (hTRPML1-nLuc [2]; read-out: kon of unlabeled compound) [M⁻¹ s⁻¹] | IC50 (hTRPML1; read-out: IC50 in previous studies) [µM] |
| --- | --- | --- | --- | --- | --- | --- | --- | --- | --- |
| CC1CC(C)(C)N(C(=O)CN2C(=O)c3ccccc3C2=O)c2ccccc21 (stereo not shown) [compound 1, 2-(2-oxo-2-(2,2,4-trimethyl-3,4-dihydroquinolin-1(2H)-yl)ethyl)isoindoline-1,3-dione] | 19.8 ± 1.8 | 37.3 | 1.5 | 0.0108 | 13 ± 3.1 | 9.7 | – | – | – |
| COc1ccccc1N1CCN(c2ccccc2NS(=O)(=O)c2ccccc2)CC1 [compound 8, N-(2-(4-(2-methoxyphenyl)piperazin-1-yl)phenyl)benzenesulfonamide] | 2.8 ± 1.2 | 1 | 1.5 | 0.0112 | – | – | 2.8 ± 0.2 | 10700 | 1.8 |
